Calls of active or inactive are those of the source. The rule behind the calls is not given here.
Tests used:
Assay type in all cases: cell-based
[1] = molecular target: T1, Guanine nucleotide-binding protein G(q) subunit alpha (Homo sapiens) (UniProt P50148); assay: Inhibition of Galpha-q in human HEK293 cells assessed as reduction in CCh-induced IP1 accumulation at 100 uM preincubated for 2 hrs followed by CCh stimulation and measured after 35 mins by time resolved fluorescence assay
T1 sequence (whole entry): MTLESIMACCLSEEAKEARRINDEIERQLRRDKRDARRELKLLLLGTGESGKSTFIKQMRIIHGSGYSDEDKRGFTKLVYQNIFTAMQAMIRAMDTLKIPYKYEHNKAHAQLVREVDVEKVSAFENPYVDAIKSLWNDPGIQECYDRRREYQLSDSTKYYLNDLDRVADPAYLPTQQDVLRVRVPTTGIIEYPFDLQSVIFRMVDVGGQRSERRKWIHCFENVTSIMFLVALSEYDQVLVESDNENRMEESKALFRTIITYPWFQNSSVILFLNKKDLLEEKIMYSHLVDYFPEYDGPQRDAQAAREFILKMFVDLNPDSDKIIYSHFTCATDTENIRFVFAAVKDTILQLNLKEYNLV
Outline: (§1)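 HEK293 wt cells were grown in DMEM with 10% FBS and penicillin/streptomycin at 37 °C and 5% CO2. Cells were plated at 60,000 per well and pre-incubated 15 min at 37 °C. Compound was added in stimulation buffer for 2 h at 37 °C, followed by buffer containing 100 µM carbachol (concentration in the added buffer) for 35 min. IP1 was read by HTRF (620/665 nm ratio).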

[2] = molecular target: T1, Guanine nucleotide-binding protein G(q) subunit alpha (Homo sapiens); assay: Inhibition of Galpha-q in human HEK293 cells assessed as reduction in CCh-induced IP1 accumulation preincubated for 2 hrs followed by CCh stimulation and measured after 35 mins by time resolved fluorescence assay; outline: as §1
[3] = tested on: HEK293; assay: Cytotoxicity against human HEK293 cells assessed as reduction in cell viability at 100 uM incubated for 22 hrs by CellTiter-BlueTM cell viability assay; conditions: hek293, 22 h
Outline: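 HEK293 cells were seeded at 25,000 per well on poly-D-lysine and grown overnight, then exposed to compound for 22 h. CellTiter-Blue reagent was added for a further 2 h, and resorufin fluorescence was read at excitation 560 nm and emission 590 nm.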

[4] = molecular target: T1, Guanine nucleotide-binding protein G(q) subunit alpha (Homo sapiens); assay: Inhibition of Galpha-q in human HEK293 cells harbouring PL3alpha mutant assessed as reduction in CCh-induced IP1 accumulation preincubated for 2 hrs followed by CCh stimulation and measured after 35 mins by time resolved fluorescence assay

SMILES | inhibition [1] | inhibition [2] | inhibition [4] | Activity [3]
O=C1CCn2cc(-c3ccccc3)nc2CN1 | inactive | Dose-dependent effect | Active | Non-Toxic
N[C@@H](CS)C(=O)N1CCn2cc(-c3ccccc3)nc2[C@@H]1CC1CCCCC1 | Active | – | – | Toxic
N[C@@H](CS)C(=O)N1CCNC(=O)C1 | inactive | – | – | Non-Toxic
O=C1CCn2cc(-c3ccccc3)nc2[C@H](CC2CCCCC2)N1 | inactive | – | – | Non-Toxic
O=C1Cn2cc(-c3ccccc3)nc2CCN1 | inactive | – | – | Non-Toxic

Continued, in another order:

inhibition [1] | inhibition [2] | inhibition [4] | SMILES | Activity [3]
inactive | Dose-dependent effect | Active | O=C1Cn2cc(-c3ccccc3)nc2CN1 | Non-Toxic
inactive | – | – | N[C@@H](CS)C(=O)N1CCNC(=O)[C@@H]1CC1CCCCC1 | Non-Toxic
inactive | – | – | O=C1Cn2cc(-c3ccccc3)nc2[C@H](CC2CCCCC2)N1 | Non-Toxic
inactive | – | – | O=C1Cn2cc(-c3ccccc3)nc2[C@H](CC2CCCCC2)CN1 | Non-Toxic
